# Test results: ChEMBL document CHEMBL4334542, “Antimalarial N 1,N 3-Dialkyldioxonaphthoimidazoliums: Synthesis, Biological Activity, and Structure-activity Relationships” (ACS Med Chem Lett, 2020)
# pEC50, pIC50: −log10 of the molar value. Active and inactive are the calls of the source. No cut-off for these calls is given here.
# Columns and labels:
# Plasmodium falciparum [1] = experiment: Antimalarial activity against asexual stage of Plasmodium falciparum Dd2 infected in erythrocytes assessed as reduction in parasite growth incubated for 48 hrs under hypoxic condition by Hoechst 33342 staining based flow cytometry; format: functional, organism-based; conditions: Dd2, 48 h
# Summary of the method: (§1)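 Asexual Dd2 and 3D7 parasites in erythrocytes; DNA content of infected cells measured by Hoechst 33342 staining and FACS. IC50 is the concentration giving 50% of the net fluorescence of untreated control cultures; mean ± SD of n = 3 separate determinations.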
# CHO-K1 = experiment: Cytotoxicity against CHOK1 cells assessed as reduction in cell viability incubated for 48 hrs by CellTiter 96 aqueous one solution assay; format: cell-based; conditions: Cricetulus griseus, CHO-K1, 48 h
# Summary of the method: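 Cell growth measured by a tetrazolium dye assay. IC50 is the concentration reducing growth by 50% relative to untreated cultures; mean ± SD of n = 3 separate determinations.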
# Plasmodium falciparum [2] = experiment: Antimalarial activity against asexual stage of Plasmodium falciparum 3D7 infected in erythrocytes assessed as reduction in parasite growth incubated for 48 hrs under hypoxic condition by Hoechst 33342 staining based flow cytometry; format: functional, organism-based; conditions: 3D7, 48 h; summary of the method: as §1
# [3] = Redox cycling activity of the compound […] measured after 45 mins by phenol red reagent based horseradish peroxidase coupled assay
# Summary of the method: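 Redox cycling EC50 determined by the phenol red horseradish peroxidase assay.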
# Plasmodium falciparum [4] = experiment: Antimalarial activity against asexual stage of Plasmodium falciparum NF54 assessed as reduction in parasite growth at 1 uM incubated for 96 hrs by SYBR Green I dye-based fluorescence assay relative to control; format: functional; parameters: scale not given: the % may be the effect or the level left
# Plasmodium falciparum [5] = experiment: Antimalarial activity against asexual stage of Plasmodium falciparum W2 assessed as reduction in parasite growth incubated for 96 hrs by SYBR Green I dye-based fluorescence assay; format: functional, organism-based; conditions: W2, 96 h
# Plasmodium falciparum [6] = experiment: Antimalarial activity against asexual stage of Plasmodium falciparum K1 assessed as reduction in parasite growth incubated for 96 hrs by SYBR Green I dye-based fluorescence assay; format: functional, organism-based; conditions: K1, 96 h
# Summary of the method: (§2)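 Asexual NF54, K1 and W2 parasites; proliferation read as SYBR Green I fluorescence. IC50 is the concentration giving 50% of the net SYBR Green I fluorescence of untreated control cultures; mean ± SEM of n = 3 independent biological replicates.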
# Plasmodium falciparum [7] = experiment: Antimalarial activity against asexual stage of Plasmodium falciparum NF54 assessed as reduction in parasite growth incubated for 96 hrs by SYBR Green I dye-based fluorescence assay; format: functional, organism-based; conditions: NF54, 96 h; summary of the method: as §2
# Plasmodium falciparum [8] = experiment: Antimalarial activity against Plasmodium falciparum NF54 early gametocytes transfected with luciferase gene incubated for 48 hrs by luciferase reporter gene assay; format: functional, organism-based; conditions: NF54, 48 h
# Summary of the method: (§3)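 Gametocytes of NF54-Pfs16-GFP-Luc, early (>95% stage II/III) or late (>90% stage IV/V); luciferase read-out. IC50 is the concentration giving 50% reduction of luminescence; mean ± SEM of n = 3 independent biological replicates.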
# Plasmodium falciparum [9] = experiment: Antimalarial activity against Plasmodium falciparum NF54 late gametocytes transfected with luciferase gene incubated for 48 hrs by luciferase reporter gene assay; format: functional, organism-based; conditions: NF54, 48 h; summary of the method: as §3
# Plasmodium falciparum [10] = experiment: Antimalarial activity against Plasmodium falciparum K1 incubated for 48 hrs by [3H]-hypoxanthine incorporation assay; format: functional, organism-based
# Plasmodium falciparum [11] = experiment: Antimalarial activity against Plasmodium falciparum NF54 incubated for 48 hrs by [3H]-hypoxanthine incorporation assay; format: functional, organism-based
# Plasmodium falciparum [12] = experiment: Antimalarial activity against Plasmodium falciparum TM90C2B incubated for 48 hrs by [3H]-hypoxanthine incorporation assay; format: functional, organism-based
# Plasmodium falciparum [13] = experiment: Antimalarial activity against sexual stage of Plasmodium falciparum 3D7 gametocytes assessed as reduction in parasite growth incubated for 3 days by alamar blue staining based assay; format: functional, organism-based; conditions: 3D7, 72 h
# Plasmodium falciparum [14] = experiment: Antimalarial activity against asexual stage of Plasmodium falciparum 3D7 infected in O-positive erythrocytes assessed as reduction in parasite growth incubated for 72 hrs by SYBR Green I dye-based spectrophotometric analysis; format: functional, organism-based; conditions: 3D7, 72 h
Structure (SMILES),pIC50 (Plasmodium falciparum [1]),pIC50 (CHO-K1),pIC50 (Plasmodium falciparum [2]),pIC50 (Plasmodium falciparum [5]),pIC50 (Plasmodium falciparum [6]),pIC50 (Plasmodium falciparum [7]),pIC50 (Plasmodium falciparum [8]),pIC50 (Plasmodium falciparum [9]),other results
CCCCn1c2c([n+](C3CC3)c1C)C(=O)c1ccccc1C2=O,7.68,5.00,6.74,,,,,,
Cc1nc2c(n1C(C)C)C(=O)c1ccccc1C2=O,,,,,,,,,Activity [3]: inactive; Activity (Plasmodium falciparum [4]): <=50%
CCCn1c2c([n+](CCC)c1C)C(=O)c1ccccc1C2=O,7.95,4.79,7.57,,,,,,
CC[n+]1c2c(n(C(C)C)c1C)C(=O)c1ccccc1C2=O,7.93,4.82,7.21,,,,,,
Cc1n(C2CC2)c2c([n+]1C1CC1)C(=O)c1ccccc1C2=O,7.41,4.37,7.38,,,,,,
CCCCCC[n+]1c2c(n(CC(C)C)c1C)C(=O)c1ccccc1C2=O,,,,8.28,8.00,8.21,6.84,6.26,
CC[n+]1c2c(n(C)c1C)C(=O)c1ccccc1C2=O,7.70,5.44,8.08,,,,,,
O=C1C=CC(=O)C=C1 [BENZOQUINONE],,,,,,,,,Activity (Plasmodium falciparum [4]): 20 - 40%
CCCC[n+]1c2c(n(C)c1C)C(=O)c1ccccc1C2=O,7.85,4.88,8.37,,,,,,
CCCn1c2c([n+](CC)c1C)C(=O)c1ccccc1C2=O,8.08,5.09,8.43,8.31,8.19,8.46,6.41,6.15,Activity [3]: Active; pIC50 (Plasmodium falciparum [10]): 8.66; pIC50 (Plasmodium falciparum [11]): 8.92; pIC50 (Plasmodium falciparum [12]): 8.66
CCCCn1c2c([n+](CCCC)c1C)C(=O)c1ccccc1C2=O,7.36,4.52,7.30,,,,,,
CCn1c2c([n+](C3CC3)c1C)C(=O)c1ccccc1C2=O,7.46,5.18,7.18,,,,,,
O=C1C(O)=C([C@H]2CC[C@H](c3ccc(Cl)cc3)CC2)C(=O)c2ccccc21 [ATOVAQUONE],8.60,,8.55,,,,,,pIC50 (Plasmodium falciparum [10]): 9.30; pIC50 (Plasmodium falciparum [11]): 9.40; pIC50 (Plasmodium falciparum [12]): 4.94
CCCCCCCCCCCC[n+]1c2c(n(CC(C)C)c1C)C(=O)c1ccccc1C2=O,,,,8.26,7.95,8.37,6.44,6.76,
CC[n+]1c2c(n(CC(C)C)c1C)C(=O)c1ccccc1C2=O,,,,8.79,8.51,8.79,7.48,5.99,
Cc1n(CC(C)C)c2c([n+]1CC(C)C)C(=O)c1ccccc1C2=O,,,,8.24,7.90,8.04,6.47,6.09,
CCCCn1c2c([n+](CC)c1C)C(=O)c1ccccc1C2=O,8.04,4.43,8.38,8.54,8.62,8.79,6.57,6.49,Activity [3]: Active; pIC50 (Plasmodium falciparum [10]): 8.74; pIC50 (Plasmodium falciparum [11]): 9.00; pIC50 (Plasmodium falciparum [12]): 8.85
CCC[n+]1c2c(n(C)c1C)C(=O)c1ccccc1C2=O,7.84,5.41,8.32,,,,,,
CCOc1ccc(N(C(C)=O)C2=C(NC)C(=O)c3ccccc3C2=O)cc1,,,,,,,,,pEC50 (Plasmodium falciparum [13]): 6.91; pEC50 (Plasmodium falciparum [14]): 9.00
CCCC[n+]1c2c(n(CCC)c1C)C(=O)c1ccccc1C2=O,7.68,4.57,7.73,,,,,,
Cc1nc2c(n1C)C(=O)c1ccccc1C2=O,,,,,,,,,Activity [3]: inactive; Activity (Plasmodium falciparum [4]): <=50%
CCCCCCCC[n+]1c2c(n(CC(C)C)c1C)C(=O)c1ccccc1C2=O,,,,8.44,8.08,8.36,7.41,6.79,
